Laboratory results published in ChEMBL document CHEMBL1765068, “Role of the side chain stereochemistry in the α-glucosidase inhibitory activity of kotalanol, a potent natural α-glucosidase inhibitor” (Bioorg Med Chem, 2011).

Experiments:
[1] = Inhibition of rat small intestinal maltase after 30 mins
[2] = biological target: T1, Sucrase-isomaltase, intestinal (Rattus norvegicus, UniProt P23739); assay: Inhibition of rat small intestinal sucrase after 30 mins
Summary of the method: (§1)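 Enzyme source was rat small-intestinal brush-border membrane vesicles suspended in 0.1 M maleate buffer, pH 6.0. Substrate solutions were maltose 74 mM (maltase), sucrose 74 mM (sucrase) and isomaltose 7.4 mM (isomaltase). Glucose was measured by glucose oxidase. IC50 was read graphically from % inhibition versus log concentration.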

[3] = biological target: T1, Sucrase-isomaltase, intestinal; assay: Inhibition of rat small intestinal isomaltase after 30 mins
Summary of the method: as §1

[4] = biological target: Sucrase-isomaltase, intestinal (Rattus norvegicus) (UniProt P23739); settings: 100 ug/ml
[5] = biological target: Lysosomal alpha-glucosidase (Rattus norvegicus) (UniProt Q6P7A9); settings: 100 ug/ml
Lysosomal alpha-glucosidase (Rattus norvegicus), sequence (Q6P7A9 whole entry): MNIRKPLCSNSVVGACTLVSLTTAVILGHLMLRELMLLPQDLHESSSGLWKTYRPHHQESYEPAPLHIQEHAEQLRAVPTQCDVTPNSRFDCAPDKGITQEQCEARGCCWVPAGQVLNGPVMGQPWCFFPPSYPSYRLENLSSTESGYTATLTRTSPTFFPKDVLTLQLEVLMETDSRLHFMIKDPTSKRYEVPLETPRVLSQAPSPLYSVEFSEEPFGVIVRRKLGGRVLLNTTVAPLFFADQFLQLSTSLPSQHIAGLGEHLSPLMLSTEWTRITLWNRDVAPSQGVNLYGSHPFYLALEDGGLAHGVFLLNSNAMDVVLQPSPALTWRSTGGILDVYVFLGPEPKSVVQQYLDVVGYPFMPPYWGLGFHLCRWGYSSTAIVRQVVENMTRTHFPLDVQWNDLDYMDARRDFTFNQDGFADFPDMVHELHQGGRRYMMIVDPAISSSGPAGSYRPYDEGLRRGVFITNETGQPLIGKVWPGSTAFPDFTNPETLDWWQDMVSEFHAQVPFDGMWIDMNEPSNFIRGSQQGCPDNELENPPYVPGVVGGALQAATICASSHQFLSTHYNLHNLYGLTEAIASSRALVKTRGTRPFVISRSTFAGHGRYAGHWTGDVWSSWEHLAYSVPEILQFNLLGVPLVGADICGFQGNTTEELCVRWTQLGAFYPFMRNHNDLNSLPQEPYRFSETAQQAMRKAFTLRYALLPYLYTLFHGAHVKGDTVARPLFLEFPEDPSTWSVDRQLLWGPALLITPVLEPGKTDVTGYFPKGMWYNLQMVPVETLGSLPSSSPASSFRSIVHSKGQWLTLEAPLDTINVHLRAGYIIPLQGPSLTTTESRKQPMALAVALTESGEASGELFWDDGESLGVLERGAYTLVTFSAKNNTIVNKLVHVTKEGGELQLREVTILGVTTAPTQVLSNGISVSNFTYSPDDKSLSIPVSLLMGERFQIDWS

Sucrase-isomaltase, intestinal (Rattus norvegicus), sequence (P23739 1-1013 limits assumed): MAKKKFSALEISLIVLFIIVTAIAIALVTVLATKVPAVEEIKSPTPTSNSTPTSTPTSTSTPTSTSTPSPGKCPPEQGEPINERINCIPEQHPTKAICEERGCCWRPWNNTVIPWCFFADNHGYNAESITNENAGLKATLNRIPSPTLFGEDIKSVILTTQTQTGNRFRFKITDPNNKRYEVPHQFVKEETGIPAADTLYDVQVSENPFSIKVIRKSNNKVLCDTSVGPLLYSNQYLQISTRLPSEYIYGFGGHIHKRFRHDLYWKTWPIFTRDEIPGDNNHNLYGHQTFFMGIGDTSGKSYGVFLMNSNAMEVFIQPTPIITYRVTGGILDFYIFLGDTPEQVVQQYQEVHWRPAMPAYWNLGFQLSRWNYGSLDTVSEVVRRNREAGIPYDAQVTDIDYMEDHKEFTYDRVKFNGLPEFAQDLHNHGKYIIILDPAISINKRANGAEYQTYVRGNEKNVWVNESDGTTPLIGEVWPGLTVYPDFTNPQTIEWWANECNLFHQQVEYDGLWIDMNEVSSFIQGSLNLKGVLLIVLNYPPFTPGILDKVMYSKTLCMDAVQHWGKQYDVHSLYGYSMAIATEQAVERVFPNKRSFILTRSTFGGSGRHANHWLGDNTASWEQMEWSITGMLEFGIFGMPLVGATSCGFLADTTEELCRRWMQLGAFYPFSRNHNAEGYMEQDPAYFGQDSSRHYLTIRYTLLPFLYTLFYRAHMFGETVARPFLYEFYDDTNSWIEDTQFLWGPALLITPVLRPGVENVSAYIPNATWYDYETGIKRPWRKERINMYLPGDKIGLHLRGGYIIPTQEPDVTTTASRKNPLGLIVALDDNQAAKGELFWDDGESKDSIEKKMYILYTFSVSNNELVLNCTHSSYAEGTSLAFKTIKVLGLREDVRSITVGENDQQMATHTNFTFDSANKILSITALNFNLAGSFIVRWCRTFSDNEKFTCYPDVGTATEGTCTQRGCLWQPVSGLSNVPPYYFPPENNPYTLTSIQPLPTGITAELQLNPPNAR
Sucrase-isomaltase, intestinal (Rattus norvegicus), sequence (P23739 1014-1841 limits assumed): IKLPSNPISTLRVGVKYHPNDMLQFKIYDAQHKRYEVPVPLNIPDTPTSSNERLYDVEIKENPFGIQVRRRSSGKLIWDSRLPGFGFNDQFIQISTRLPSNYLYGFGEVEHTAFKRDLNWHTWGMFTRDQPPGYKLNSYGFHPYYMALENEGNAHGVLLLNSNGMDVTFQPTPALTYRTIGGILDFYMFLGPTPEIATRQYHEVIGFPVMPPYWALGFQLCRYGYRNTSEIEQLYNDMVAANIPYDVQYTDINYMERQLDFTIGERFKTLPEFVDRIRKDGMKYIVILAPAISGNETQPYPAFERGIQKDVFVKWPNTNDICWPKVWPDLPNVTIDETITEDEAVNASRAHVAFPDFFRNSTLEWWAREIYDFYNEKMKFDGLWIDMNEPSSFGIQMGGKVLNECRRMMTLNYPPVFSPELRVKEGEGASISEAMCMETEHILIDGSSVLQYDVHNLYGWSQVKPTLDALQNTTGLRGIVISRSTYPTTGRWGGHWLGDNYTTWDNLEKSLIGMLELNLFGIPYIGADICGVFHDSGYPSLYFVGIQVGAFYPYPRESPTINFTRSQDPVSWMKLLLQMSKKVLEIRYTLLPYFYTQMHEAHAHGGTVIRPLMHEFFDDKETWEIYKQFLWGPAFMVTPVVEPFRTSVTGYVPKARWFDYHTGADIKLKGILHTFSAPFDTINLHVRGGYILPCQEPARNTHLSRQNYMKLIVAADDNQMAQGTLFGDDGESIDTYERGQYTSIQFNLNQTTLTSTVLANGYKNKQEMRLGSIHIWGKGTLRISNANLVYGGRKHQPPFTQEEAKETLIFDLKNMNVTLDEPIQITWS
T1 sequence (P23739 1-1013 limits assumed): as the sequence (P23739 1-1013 limits assumed) above
T1 sequence (P23739 1014-1841 limits assumed): as the sequence (P23739 1014-1841 limits assumed) above

Compound	IC50 [1] [µM]	IC50 [2] [µM]	IC50 [3] [µM]	inhibition [4] [%]	inhibition [5] [%]
OCC(CO)N[C@H]1C[C@](O)(CO)[C@@H](O)[C@H](O)[C@H]1O [VOGLIBOSE]		1.2			
O=S(=O)([O-])O[C@H]([C@@H](O)[C@H](O)[C@@H](O)CO)[C@H](O)C[S+]1C[C@@H](O)[C@H](O)[C@H]1CO (stereo not given in full)		> 236	8.5	28	32
O=S(=O)([O-])O[C@H]([C@@H](O)[C@@H](O)[C@@H](O)CO)[C@H](O)C[S+]1C[C@@H](O)[C@H](O)[C@H]1CO (stereo not given in full)		23	25		
O=S(=O)([O-])O[C@H]([C@@H](O)[C@@H](O)[C@H](O)CO)[C@H](O)C[S+]1C[C@@H](O)[C@H](O)[C@H]1CO (stereo not given in full)		> 236	16	8	25

Continued, values first:

IC50 [1] [µM]	IC50 [2] [µM]	IC50 [3] [µM]	inhibition [4] [%]	inhibition [5] [%]	Compound
5.2					O=S(=O)([O-])O[C@@H](CO)[C@H](O)C[S@+]1C[C@@H](O)[C@H](O)[C@H]1CO [SALACINOL]
7.2					O=S(=O)([O-])O[C@@H]([C@H](O)[C@H](O)[C@@H](O)CO)[C@H](O)C[S+]1C[C@@H](O)[C@H](O)[C@H]1CO (stereo not given in full) [KOTALANOL]
	0.29	2.6			O=S(=O)([O-])OC[C@H](O)C[S@+]1C[C@@H](O)[C@H](O)[C@H]1CO [SALAPRINOL]
	> 100				O=S(=O)([O-])O[C@@H]([C@H](O)[C@@H](O)CO)[C@H](O)C[S@+]1C[C@@H](O)[C@H](O)[C@H]1CO [PONKORANOL]
	> 236	9	34	45	O=S(=O)([O-])O[C@H]([C@@H](O)[C@H](O)[C@H](O)CO)[C@H](O)C[S+]1C[C@@H](O)[C@H](O)[C@H]1CO (stereo not given in full)
